Source: ChEMBL document CHEMBL5303300, “EUbOPEN Chemogenomics Library - Multiplex” (2023)
Several values for one entry are separate records, joined by “and”; a condition that tells them apart may be missing. Equal entries are not always repeated.

Test system: Fibroblast
Assay: Multiplex assay against human fibroblast
Assay type: toxicity, cell-based
Settings: number of replicates 2
Method in brief: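 Imaging took place on a CQ1 microscope at 37°C and 5% CO2 once compound had been added to live cells stained at seeding with Hoechst33342, BioTracker Green Microtubule Cytoskeleton Dye, MitoTracker Red and Annexin V Alexa Fluor 680. CellPathfinder machine-learning gating classed cells as Hoechst high-intensity objects or normal cells, classed normal cells as having healthy, pyknosed or fragmented nuclei, and classed pyknosed cells as mitotic or apoptotic. Tubulin, mitochondrial-mass and membrane-permeability phenotypes are per cents of the healthy-nucleus cells.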

[1] = 12 h, 1 µM, compound concentration 1 uM
[2] = 12 h, 10 µM, compound concentration 10 uM
[3] = 24 h, 1 µM, compound concentration 1 uM
[4] = 24 h, 10 µM, compound concentration 10 uM
[5] = 48 h, 1 µM, compound concentration 1 uM
[6] = 48 h, 10 µM, compound concentration 10 uM

COc1cc(C(=O)NC2CCN(C)CC2)ccc1Nc1ncc(C(F)(F)F)c(NCc2ccc(C)cc2N(C)S(C)(=O)=O)n1.O=CO.O=CO
Population Apoptotic (%) [1]: 44% and 53%
Population Fragmented Nuclei (%) [1]: 24% and 14%
Population Healthy Nuclei (%) [1]: 64% and 61%
Population Hoechst High Intensity Objects (%) [1]: 1% and 0%
Population Membrane Permeable-Phenotype (%) [1]: 8% and 11%
Population Mitochondria Different-Phenotype (%) [1]: 3% and 4%
Population Mitotic Cells (%) [1]: 55% and 46%
Population Normal (%) [1]: 98% and 100%
Population Pyknosed Nuclei (%) [1]: 10% and 24%
Population Tubulin-Different-Phenotype (%) [1]: 64% and 46%
Total Cell Count [1]: 277 and 215
Population Apoptotic (%) [2]: 63% and 46%
Population Fragmented Nuclei (%) [2]: 6% and 16%
Population Healthy Nuclei (%) [2]: 27% and 55%
Population Hoechst High Intensity Objects (%) [2]: 0%
Population Membrane Permeable-Phenotype (%) [2]: 6% and 8%
Population Mitochondria Different-Phenotype (%) [2]: 15%
Population Mitotic Cells (%) [2]: 36% and 53%
Population Normal (%) [2]: 100% and 99%
Population Pyknosed Nuclei (%) [2]: 66% and 27%
Population Tubulin-Different-Phenotype (%) [2]: 67% and 69%
Total Cell Count [2]: 168 and 259
Population Apoptotic (%) [3]: 63% and 64%
Population Fragmented Nuclei (%) [3]: 21% and 17%
Population Healthy Nuclei (%) [3]: 70% and 66%
Population Hoechst High Intensity Objects (%) [3]: 1% and 0%
Population Membrane Permeable-Phenotype (%) [3]: 4% and 6%
Population Mitochondria Different-Phenotype (%) [3]: 9% and 6%
Population Mitotic Cells (%) [3]: 36% and 35%
Population Normal (%) [3]: 98% and 100%
Population Pyknosed Nuclei (%) [3]: 8% and 16%
Population Tubulin-Different-Phenotype (%) [3]: 53% and 38%
Total Cell Count [3]: 268 and 243
Population Apoptotic (%) [4]: 94% and 92%
Population Fragmented Nuclei (%) [4]: 5% and 12%
Population Healthy Nuclei (%) [4]: 9% and 16%
Population Hoechst High Intensity Objects (%) [4]: 0% and 1%
Population Mitochondria Different-Phenotype (%) [4]: 23% and 62%
Population Mitotic Cells (%) [4]: 5% and 7%
Population Normal (%) [4]: 99% and 98%
Population Pyknosed Nuclei (%) [4]: 85% and 70%
Population Tubulin-Different-Phenotype (%) [4]: 84% and 77%
Total Cell Count [4]: 135 and 166
Population Apoptotic (%) [5]: 94% and 90%
Population Fragmented Nuclei (%) [5]: 27% and 25%
Population Healthy Nuclei (%) [5]: 66% and 65%
Population Hoechst High Intensity Objects (%) [5]: 0%
Population Membrane Permeable-Phenotype (%) [5]: 6% and 5%
Population Mitochondria Different-Phenotype (%) [5]: 5% and 2%
Population Mitotic Cells (%) [5]: 5% and 9%
Population Normal (%) [5]: 99%
Population Pyknosed Nuclei (%) [5]: 6% and 8%
Population Tubulin-Different-Phenotype (%) [5]: 43% and 20%
Total Cell Count [5]: 267 and 253
Population Apoptotic (%) [6]: 97% and 96%
Population Fragmented Nuclei (%) [6]: 27% and 31%
Population Healthy Nuclei (%) [6]: 16% and 15%
Population Hoechst High Intensity Objects (%) [6]: 0%
Population Membrane Permeable-Phenotype (%) [6]: 31% and 30%
Population Mitochondria Different-Phenotype (%) [6]: 9% and 26%
Population Mitotic Cells (%) [6]: 2% and 3%
Population Normal (%) [6]: 100%
Population Pyknosed Nuclei (%) [6]: 56% and 53%
Population Tubulin-Different-Phenotype (%) [6]: 81% and 78%
Total Cell Count [6]: 132 and 153

Cc1ccc(C(=O)Nc2cc(N3CCN(C)CC3)cc(C(F)(F)F)c2)cc1-n1cc(-c2cnn(C)c2C)nn1.Cl
Population Apoptotic (%) [1]: 40% and 42%
Population Fragmented Nuclei (%) [1]: 6% and 16%
Population Healthy Nuclei (%) [1]: 48% and 59%
Population Hoechst High Intensity Objects (%) [1]: 0%
Population Membrane Permeable-Phenotype (%) [1]: 20% and 12%
Population Mitochondria Different-Phenotype (%) [1]: 2%
Population Mitotic Cells (%) [1]: 59% and 57%
Population Normal (%) [1]: 100%
Population Pyknosed Nuclei (%) [1]: 44% and 24%
Population Tubulin-Different-Phenotype (%) [1]: 35% and 32%
Total Cell Count [1]: 165 and 172
Population Apoptotic (%) [2]: 61% and 35%
Population Fragmented Nuclei (%) [2]: 17% and 18%
Population Healthy Nuclei (%) [2]: 51% and 62%
Population Hoechst High Intensity Objects (%) [2]: 0% and 1%
Population Membrane Permeable-Phenotype (%) [2]: 12% and 11%
Population Mitochondria Different-Phenotype (%) [2]: 4% and 7%
Population Mitotic Cells (%) [2]: 38% and 64%
Population Normal (%) [2]: 99% and 98%
Population Pyknosed Nuclei (%) [2]: 30% and 19%
Population Tubulin-Different-Phenotype (%) [2]: 85% and 70%
Total Cell Count [2]: 198 and 294
Population Apoptotic (%) [3]: 65% and 41%
Population Fragmented Nuclei (%) [3]: 10% and 17%
Population Healthy Nuclei (%) [3]: 46% and 59%
Population Hoechst High Intensity Objects (%) [3]: 0%
Population Membrane Permeable-Phenotype (%) [3]: 7% and 4%
Population Mitochondria Different-Phenotype (%) [3]: 7%
Population Mitotic Cells (%) [3]: 34% and 58%
Population Normal (%) [3]: 99% and 100%
Population Pyknosed Nuclei (%) [3]: 42% and 23%
Population Tubulin-Different-Phenotype (%) [3]: 36% and 35%
Total Cell Count [3]: 150 and 176
Population Apoptotic (%) [4]: 68% and 63%
Population Fragmented Nuclei (%) [4]: 16% and 17%
Population Healthy Nuclei (%) [4]: 57% and 59%
Population Hoechst High Intensity Objects (%) [4]: 0% and 1%
Population Membrane Permeable-Phenotype (%) [4]: 7% and 5%
Population Mitochondria Different-Phenotype (%) [4]: 12% and 15%
Population Mitotic Cells (%) [4]: 31% and 36%
Population Normal (%) [4]: 99% and 98%
Population Pyknosed Nuclei (%) [4]: 25% and 23%
Population Tubulin-Different-Phenotype (%) [4]: 76% and 58%
Total Cell Count [4]: 261 and 279
Population Apoptotic (%) [5]: 76% and 68%
Population Fragmented Nuclei (%) [5]: 15% and 18%
Population Healthy Nuclei (%) [5]: 49% and 66%
Population Hoechst High Intensity Objects (%) [5]: 0% and 1%
Population Membrane Permeable-Phenotype (%) [5]: 2%
Population Mitochondria Different-Phenotype (%) [5]: 5%
Population Mitotic Cells (%) [5]: 23% and 32%
Population Normal (%) [5]: 100% and 98%
Population Pyknosed Nuclei (%) [5]: 34% and 15%
Population Tubulin-Different-Phenotype (%) [5]: 32% and 19%
Total Cell Count [5]: 161 and 167
Population Apoptotic (%) [6]: 84% and 82%
Population Fragmented Nuclei (%) [6]: 19%
Population Healthy Nuclei (%) [6]: 59% and 63%
Population Hoechst High Intensity Objects (%) [6]: 3% and 4%
Population Membrane Permeable-Phenotype (%) [6]: 5% and 6%
Population Mitochondria Different-Phenotype (%) [6]: 10%
Population Mitotic Cells (%) [6]: 15% and 17%
Population Normal (%) [6]: 96% and 95%
Population Pyknosed Nuclei (%) [6]: 21% and 17%
Population Tubulin-Different-Phenotype (%) [6]: 68% and 54%
Total Cell Count [6]: 226 and 303

CCNc1ccc(-c2nn(-c3ccccc3C)c3c2C(C)Cc2nc(NC(=O)OC)sc2-3)cn1.O=C(O)C(F)(F)F (configuration not stated)
Population Apoptotic (%) [1]: 34% and 35%
Population Fragmented Nuclei (%) [1]: 22% and 27%
Population Healthy Nuclei (%) [1]: 60% and 57%
Population Hoechst High Intensity Objects (%) [1]: 0%
Population Membrane Permeable-Phenotype (%) [1]: 5% and 3%
Population Mitochondria Different-Phenotype (%) [1]: 0% and 3%
Population Mitotic Cells (%) [1]: 65%
Population Normal (%) [1]: 100%
Population Pyknosed Nuclei (%) [1]: 17% and 14%
Population Tubulin-Different-Phenotype (%) [1]: 35% and 27%
Total Cell Count [1]: 255 and 278
Population Apoptotic (%) [2]: 43% and 57%
Population Fragmented Nuclei (%) [2]: 15% and 26%
Population Healthy Nuclei (%) [2]: 66% and 61%
Population Hoechst High Intensity Objects (%) [2]: 0% and 1%
Population Membrane Permeable-Phenotype (%) [2]: 17% and 10%
Population Mitochondria Different-Phenotype (%) [2]: 6% and 12%
Population Mitotic Cells (%) [2]: 56% and 42%
Population Normal (%) [2]: 100% and 98%
Population Pyknosed Nuclei (%) [2]: 18% and 12%
Population Tubulin-Different-Phenotype (%) [2]: 87% and 86%
Total Cell Count [2]: 216 and 211
Population Apoptotic (%) [3]: 40% and 46%
Population Fragmented Nuclei (%) [3]: 20% and 17%
Population Healthy Nuclei (%) [3]: 64% and 70%
Population Hoechst High Intensity Objects (%) [3]: 0%
Population Membrane Permeable-Phenotype (%) [3]: 4% and 3%
Population Mitochondria Different-Phenotype (%) [3]: 2% and 4%
Population Mitotic Cells (%) [3]: 60% and 53%
Population Normal (%) [3]: 100% and 99%
Population Pyknosed Nuclei (%) [3]: 15% and 12%
Population Tubulin-Different-Phenotype (%) [3]: 35% and 28%
Total Cell Count [3]: 225 and 233
Population Apoptotic (%) [4]: 62% and 68%
Population Fragmented Nuclei (%) [4]: 21% and 27%
Population Healthy Nuclei (%) [4]: 62% and 65%
Population Hoechst High Intensity Objects (%) [4]: 0%
Population Membrane Permeable-Phenotype (%) [4]: 9% and 8%
Population Mitochondria Different-Phenotype (%) [4]: 12%
Population Mitotic Cells (%) [4]: 37% and 31%
Population Normal (%) [4]: 99% and 100%
Population Pyknosed Nuclei (%) [4]: 16% and 7%
Population Tubulin-Different-Phenotype (%) [4]: 88%
Total Cell Count [4]: 195 and 209
Population Apoptotic (%) [5]: 58% and 20%
Population Fragmented Nuclei (%) [5]: 13% and 15%
Population Healthy Nuclei (%) [5]: 77% and 78%
Population Hoechst High Intensity Objects (%) [5]: 0%
Population Membrane Permeable-Phenotype (%) [5]: 5% and 2%
Population Mitochondria Different-Phenotype (%) [5]: 2% and 0%
Population Mitotic Cells (%) [5]: 41% and 80%
Population Normal (%) [5]: 100% and 99%
Population Pyknosed Nuclei (%) [5]: 8% and 6%
Population Tubulin-Different-Phenotype (%) [5]: 26% and 18%
Total Cell Count [5]: 208 and 225
Population Apoptotic (%) [6]: 84% and 76%
Population Fragmented Nuclei (%) [6]: 15% and 19%
Population Healthy Nuclei (%) [6]: 65% and 64%
Population Hoechst High Intensity Objects (%) [6]: 0%
Population Membrane Permeable-Phenotype (%) [6]: 5% and 3%
Population Mitochondria Different-Phenotype (%) [6]: 19% and 22%
Population Mitotic Cells (%) [6]: 15% and 24%
Population Normal (%) [6]: 100%
Population Pyknosed Nuclei (%) [6]: 18% and 15%
Population Tubulin-Different-Phenotype (%) [6]: 87% and 90%
Total Cell Count [6]: 169 and 157
